Screening data from PubChem.
GSK3A inh – blockers of GSK3A enzyme activity – biochemical, luminescence, cell-free homogeneous, HTS, primary screen; Glycogen synthase kinase-3 alpha (Homo sapiens), P49840; GSK-3 alpha kinase, ADP-Glo luminescence, 60 min; inhibition, % at 10 µM; 0.1% of 320,000 active;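 active = more than half of replicates show inhibition above 20%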;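 also: GST-tagged GSK-3 alpha with peptide substrate and 25 µM ATP; 0% = DMSO neutral wells and 100% = GW8510 positive control wells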
GSK3B inh – human GSK3beta kinase inhibitors, primary screen, biochemical, cell-free homogeneous, HTS | Glycogen synthase kinase-3 beta (Homo sapiens), P49841 | GST-GSK3beta kinase, ADP-Glo luminescence, 60 min; hits give low values | activity score (negative = inhibition), % at 10 µM | 0.038% of 300,000 active | AID 2097, 2009;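 active = more than half of replicate wells score below -50%, meaning over 50% inhibition versus plate controls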;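 also: 0% = median DMSO wells and -100% = median GW8510 positive control wells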
Target sequence (P49841 whole entry, looked up): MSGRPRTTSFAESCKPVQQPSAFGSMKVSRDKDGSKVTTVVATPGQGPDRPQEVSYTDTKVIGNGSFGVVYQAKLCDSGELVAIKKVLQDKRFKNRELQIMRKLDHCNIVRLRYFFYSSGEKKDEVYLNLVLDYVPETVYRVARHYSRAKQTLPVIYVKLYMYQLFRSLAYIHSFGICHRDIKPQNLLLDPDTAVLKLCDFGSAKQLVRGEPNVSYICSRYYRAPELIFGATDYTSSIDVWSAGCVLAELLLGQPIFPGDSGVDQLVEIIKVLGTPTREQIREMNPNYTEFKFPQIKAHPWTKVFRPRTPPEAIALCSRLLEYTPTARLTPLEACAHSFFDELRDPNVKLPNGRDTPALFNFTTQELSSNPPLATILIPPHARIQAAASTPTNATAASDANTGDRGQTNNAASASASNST
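Test system: GST-fused GSK3beta enzyme, cell-free | Quantity: 1.6 ng GST-GSK3beta enzyme per well | Reagent: 25 µM ATP with peptide substrate | Schedule: 60 min enzyme reaction, room temperature | Signal: Luminescent ADP-Glo measurement of ADP formed | Read-out basis: Score relative to plate controls | Control set: DMSO and 20 µM GW8510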
CDK5 p35 inh – inhibitors of human CDK5/p35 kinase, primary screen, biochemical, single concentration | 0.01% of 330,000 active | inhibition, % at 10 µM | Cyclin-dependent kinase 5 (Homo sapiens) + Cyclin-dependent kinase 5 activator 1 (Homo … | Recombinant CDK5/p35, ADP-Glo luminescence, 60 min;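 active = highest replicate inhibition of at least 50% and at least 75% of replicates reaching 50%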;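 also: plate controls were DMSO neutral control for no effect and GW8510 at 10 µM for full effect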
STK33 inh – inhibitors of purified STK33 kinase, primary screen, biochemical, ADP-Glo luminescence, homogeneous, cell-free; Serine/threonine-protein kinase 33 (Homo sapiens), Q9BYT3; MBP phosphorylation; inhibition, % at 10 µM; 0.073% of 320,000 active;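 active = inhibition at or above 25%, using the most active replicate where run in duplicate; inactive = inhibition below 25%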
DYRK1A inh – rat Dyrk1A kinase inhibitors, primary screen, biochemical, single point, plate reader; Dual specificity tyrosine-phosphorylation-regulated kinase 1A (Rattus norvegicus), Q63470; ADP-Glo luminescence, NFATc1 peptide; inhibition, % at 12.5 µM; 0.43% of 310,000 active; in the data active = inhibition above about 50%;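 also: plate controls were vehicle with enzyme for no effect and no enzyme for full effect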
Dyrk1A artifact – ADP-Glo luciferase interference without Dyrk1A, dose response, artefact control for Dyrk1A inhibitor project, biochemical, luminescence, cherry-pick, set 02. shares compounds with DYRK1A inh. ADP-Glo luciferase artifact assay, no Dyrk1A. AC50, µM (doses to about 12 µM), for the others: at the top dose activity change, negative = inhibition. 1,300 tested, under 10 active. AID 588348, 2011;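 active = fitted half-maximal dose AC50 no more than ten times the top valid tested dose, with luminescence dropping as dose rises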
* = called active by the depositor; · = no result given. The full list was thinned out, with hits kept by preference.

SMILES | GSK3A inh | GSK3B inh | CDK5 p35 inh | STK33 inh | DYRK1A inh | Dyrk1A artifact
CCCCCCCCn1ccc(=N)cc1 | -6.1 | -4.6 | -0.1 | 1.0 | -3.5 | ·
O=[N+]([O-])c1cc(/C=N/O)ccc1N1CCCC1 | · | -52.3* | -3.7 | 13.5 | 50.5* | 9.0%
O=C1CCn2c1c(O)c1ccccc1c2=O | · | · | 1.4 | · | 4.5 | ·
COc1ccc(-c2nc(O)c3cnccn23)cc1 | -0.8 | 1.5 | -1.0 | -0.7 | -0.9 | ·
O=C1NCCc2c1[nH]c1ccccc21 | 5.2 | -0.7 | 0.5 | 3.5 | 22.8 | ·
Cc1nc2nc(C)c(NS(=O)(=O)c3ccc4c(c3)CCCC4)c(=O)n2[nH]1 | -2.1 | -0.4 | 1.1 | -1.0 | -1.9 | ·
Cc1ccccc1NC1=C/C(=N\S(=O)(=O)c2ccc(C(=O)O)cc2)c2ccccc2C1=O | 22.4 | -12.9 | 3.3 | 5.5 | 62.2* | 6.0%
C[C@H](CO)N1C[C@H](C)[C@@H](CN(C)Cc2ccc(C(=O)O)cc2)Oc2c(NS(=O)(=O)c3cn(C)cn3)cccc2C1=O | -0.8 | · | 0.4 | -2.3 | 11.9 | ·
O=C(O)CCC(=O)Nc1ccc(N2CCCCCC2)cc1 | -2.7 | 3.6 | 0.1 | -1.2 | 53.1* | 7.8%
COc1ccc2c(Cl)c(C(=O)N/N=C3\CCCC(=O)C3)sc2c1 | 4.2 | 1.3 | -0.6 | 1.2 | 81.0* | 10.8%
N#CC1=C2SCN(c3ccc(F)cc3)CN2C(=O)CC1c1cccc(F)c1 (centres undefined) | 56.4* | -1.4 | -0.6 | -0.1 | 6.0 | ·
O=C1NC(=O)/C(=C\c2ccc(Br)o2)S1 | 5.5 | 0.5 | -0.6 | -1.7 | 65.6* | 13.0%
CCN1CCN(c2nc(Nc3cccc(C)c3)nc(N)c2[N+](=O)[O-])CC1 | 12.2 | -0.1 | 5.3 | 2.6 | 59.8* | 8.2%
CC(C)S(=O)(=O)C1=NSC2=NC(=O)/C(=C\c3ccc(-c4ccccc4)o3)C(=N)N21 | 7.2 | 4.8 | -2.3 | 14.6 | 46.7 | ·
CC(C)Cc1ccc(CN2CCCC(NC(=O)CCN3CCOCC3)C2)cc1 (centres undefined) | -0.8 | 2.9 | 1.1 | -1.6 | -9.5 | ·
O=c1c2c3c(sc2n2c(=S)[nH]nc2n1-c1ccccc1)CCC3 | 14.8 | -5.5 | -4.5 | 0.8 | 54.6* | 9.3%
Cn1c(O)c(C2=c3ccccc3=NC2=O)[nH]c1=S | -1.1 | -4.8 | 3.1 | -2.0 | -4.8 | ·
COc1ccc2cc3cc(C(=O)NCCN4CCN(Cc5ccccc5)CC4)oc3nc2c1 | 2.4 | 5.3 | -0.5 | -0.3 | 51.7* | 9.3%
COC(=O)c1cc2c([nH]c3ccccc32)c(C)n1 | · | 1.2 | · | · | · | ·
CC(Nc1nc(-c2cccnc2)nc2ccccc12)c1ccc(F)cc1 (centres undefined) | 3.3 | 1.4 | -1.2 | -1.1 | 62.0* | 9.6%
CCCNc1nc(Nc2ccc(C)cc2)nc(N2CCCC2)n1 | -1.3 | -4.5 | 0.8 | -1.3 | -7.2 | ·
CC1CCc2nc(NC(=O)c3ccc(N4C(=O)CCC4=O)cc3)sc2C1 (centres undefined) | 0.8 | 1.5 | 0.4 | 1.9 | 56.5* | 6.1%
COc1cc(CO)cc(Br)c1OCc1cccnc1 | 1.2 | 2.0 | 0.1 | -0.2 | 50.6* | 8.8%
c1cncc(-c2nc3ccccc3[nH]2)c1 | -1.7 | -0.8 | 1.2 | 4.7 | 51.1* | 9.8%
Cc1cccc(Nc2cc(C)c3c(O)cccc3n2)c1C | 1.6 | -0.9 | -1.6 | -0.1 | 68.0* | 7.2%
SMILES | GSK3A inh | GSK3B inh | CDK5 p35 inh | STK33 inh | DYRK1A inh | Dyrk1A artifact
O=c1cc(-c2ccccc2)c2c(O)cc(O)cc2o1 | 71.9* | -58.1* | 3.3 | 1.3 | 61.4* | 6.1%
Cc1ccc(C2(C)NC(=O)N(CC(=O)NCc3cccc(Cl)c3)C2=O)cc1 (centres undefined) | -2.8 | -3.7 | -1.1 | -2.4 | -4.0 | ·
CC(=O)C1=C(O)C(=O)N(c2ccc(C)cc2)C1c1ccccn1 (centres undefined) | -1.5 | 1.2 | -3.1 | -0.3 | 1.4 | ·
Cc1ccc(S(=O)(=O)N2CCCC2CNC(=O)C(=O)NC2CCCC2)cc1 (centres undefined) | -1.2 | 0.3 | 0.7 | -1.2 | -5.1 | ·
COc1ccc(NC(=O)N(C)C[C@H]2Oc3ccc(NC(=O)CCN4CCOCC4)cc3C(=O)N([C@H](C)CO)C[C@@H]2C)cc1 | -3.5 | · | 0.3 | 1.6 | 55.5* | 9.1%
Nc1nc(Nc2cccc(F)c2)nc(N2CCOCC2)c1[N+](=O)[O-] | 24.4 | -18.9 | 5.3 | 4.9 | 34.3 | ·
COC(=O)[C@]1(C)N[C@H](CN(C)C(=O)Nc2ccccc2)[C@@H]2C(=O)N(Cc3ccccc3)C(=O)[C@@H]21 | 0.9 | · | 4.2 | 0.5 | -2.2 | ·
Cc1cccnc1NC(=O)CN1C(=O)c2ccccc2S1(=O)=O | -2.3 | 1.7 | 1.0 | -0.1 | 1.8 | ·
Cn1c(=O)c2c(nc(NCc3ccco3)n2CC(O)COc2ccccc2)n(C)c1=O (centres undefined) | 1.7 | 0.1 | -0.8 | -2.1 | 56.5* | 7.6%
O=C1NC(=S)S/C1=C/c1ccc(Oc2cnccn2)cc1 | -2.1 | 2.0 | -3.6 | 0.3 | 64.5* | 10.3%
Nc1nc(Nc2ccccc2)sc1C(=O)c1ccccc1 | 91.6* | -71.0* | 82.2* | 11.6 | 80.8* | 8.5%
Cc1cc(N2C(=O)c3ccc(C(=O)Nc4ccc(O)cc4C(=O)O)cc3C2=O)no1 | 0.5 | -1.0 | -0.6 | 32.5* | -8.4 | ·
COc1ccc2c(c1)CCc1cc(C(=O)O)sc1-2 | -6.7 | 1.0 | -3.1 | 4.9 | 55.0* | 7.0%
CCn1c2ccc(Cl)cc2c2nc3ccccc3nc21 | · | 0.6 | · | 1.9 | · | ·
Nc1ccc2cc3[nH]c4cc(N)ccc4c3nc2c1 | · | · | 3.6 | · | -0.4 | ·
Cn1nc(C(=O)N2CCC(C(N)=O)CC2)c2c1-c1ccccc1SC2 | -2.5 | 2.2 | -0.4 | -0.2 | -1.2 | ·
O=C(COC(=O)c1ccc(C(F)(F)F)cc1)Nc1cccc(S(=O)(=O)N2CCCCC2)c1 | 20.3 | · | -0.5 | 1.5 | 5.9 | ·
COC(=O)c1[nH]c2cc(OC)ccc2c1N | · | 0.8 | 1.6 | 2.1 | 74.5* | 10.5%
CNC(=O)c1cc2c(s1)-c1ccccc1CC2 | 5.2 | -1.5 | 0.7 | 3.9 | 52.8* | 10.2%
COc1ccc(C(=O)Nc2ccnc(-c3cccnc3)n2)cc1 | 0.8 | -13.0 | 2.9 | 0.4 | 31.1 | ·
COc1ccc(C(=O)c2oc3ccc(OC)cc3c2N)cc1 | -0.8 | -0.8 | 0.4 | 0.3 | -3.9 | ·
CC(C)=CCc1cc(-c2oc3cc(O)cc(O)c3c(=O)c2O)ccc1O | 7.9 | 3.1 | 2.4 | 6.2 | 62.7* | 9.5%
O=C1C(C=Nc2ccccc2)=C(O)c2ccccc21 | 1.5 | -4.3 | 2.0 | 8.8 | 39.9 | ·
Cc1cccc(NC(=S)NN2CCN(C)CC2)c1 | -3.3 | 1.9 | 0.8 | 0.2 | 53.7* | 9.6%
